Source: PubChem BioAssay (several laboratories)
Hits are enriched below; roughly 6.9% of the tested compounds scored in any of these assays.
Calb biofilm kill: clotrimazole potentiators killing Candida biofilms, primary screen, with clotrimazole, Alamar Blue; C. albicans biofilm + clotrimazole; inhibition, % at 6 µM; hit rate 0.14% among 85,000; AID 834, 2007;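 active = inhibition above 20%; inactive = inhibition below 20%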;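 also: preformed 24 hr biofilms exposed to compound for 48 hr; 0% = biofilm without compound and 100% = blank killed by clotrimazole plus chlorhexidine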
FAK inh: FAK kinase inhibitors, primary screen, biochemical | Focal adhesion kinase 1 (Homo sapiens), Q05397 | biochemical FAK kinase activity assay | inhibition, %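 (tested at 7 µM)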 | hit rate 0.84% among 97,000 | AID 727, 2007; in the data active = inhibition above about 19%;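 also: 0% = DMSO and 100% = reference compound high control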
PostGolgi ctrl: growth inhibition of yeast control strain, primary screen, counter-screen for post-Golgi transport modulator project. efflux-deficient yeast background strain, growth absorbance A615, 16 h. inhibition, % at 10 µM. hit rate 5% among 98,000. AID 738, 2007
PostGolgi yeast: phenotypic screen on post-Golgi transport, primary screen; post-Golgi transport phenotypic cell assay; inhibition, % at 10 µM; hit rate 0.9% among 98,000; AID 739, 2007;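 also: yeast cells grown in 1536-well plates; yeast grown about 18 h at 30C before absorbance read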
tolC growth inh: growth inhibitors of E. coli tolC mutant, primary screen, strain BW25113 ΔtolC::kan, 384-well; OD615; growth inhibition, % at 10 µM (by protocol); hit rate 2.2% among 65,000;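 active = growth inhibition at or above a cutoff equal to the mean over every tested compound plus 3 SD, cut at about 60% in these data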;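 also: growth measured after 20 h incubation at 37 °C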
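Assay system: tolC-deleted E. coli BW25113. Medium: kanamycin-containing LB broth (50 µg/mL). Dosing: 10 µM final, single dose. Timing: bacterial growth with compound for 20 h at 37 °C. Detection: A615 absorbance measurement. Read-out basis: growth inhibition in percent.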
Pyk2 oligo antag: antagonists of Pyk2 self-association, primary screen, Q293 cells, FERM NanoBiT luminescence, HTS | z-score (the deposit names both 25 µM and 10 µM) | Protein-tyrosine kinase 2-beta (Homo sapiens), Q14289 | hit rate 0.83% among 99,000 | hits give low values;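 active = Z-score of -3 or lower, scaled per plate to the spread of control and sample wells; inactive = z-score above -3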;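 also: negative z-score means lost luminescence so less FERM oligomerization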
* marks the source's active call; other numbers are inactive results; / = no result given. Rule as the data show it, unless noted: active = inhibition above about 30%; inactive = the rest.

SMILES | Calb biofilm kill | FAK inh | PostGolgi ctrl | PostGolgi yeast | tolC growth inh | Pyk2 oligo antag
CCOC(=O)N/C(N)=N/c1nc2ccccc2s1 | 4 | 7 | 33* | -26 | 44 | -0.22
Cn1c(=O)[nH]c(=O)c2c1nc(N1CCCC1)n2CC(O)COc1ccccc1 (stereo unspecified) | 12 | 2 | 3 | -5 | -3 | /
Cc1noc(C)c1S(=O)(=O)N(CC(=O)N1CCCC1)c1ccc(C(C)C)cc1 | 4 | 4 | 0 | -16 | 14 | /
CC(C)(C)C1CCC(OCC(O)CN2CCN(c3ccccc3)CC2)CC1 (stereo unspecified) | 4 | -8 | 96* | 104* | / | -0.84
Cn1c(=O)n(C)c2cc(S(=O)(=O)N3CCOCC3)ccc21 | 6 | 0 | 3 | 5 | -9 | -0.14
COC(=O)c1ccccc1NC(=O)Nc1nnc(N2CCC(C)CC2)s1 | 10 | -5 | -3 | -6 | / | /
O=C1CC(N2CCN(C3CC(=O)N(CCc4ccccc4)C3=O)CC2)C(=O)N1CCc1ccccc1 (stereo unspecified) | 6 | 4 | 47* | -2 | 1 | 0.24
CCCCOc1ccc(/C=N/NC(=S)Nc2cc(C)ccc2C)cc1 | / | 1 | 5 | 1 | / | -0.03
O=C(NC1CC1)c1scc2c1OCCO2 | 10 | 1 | -2 | 1 | -6 | -0.2
CCCc1cc(C(=O)Nc2cccc(Cl)c2)no1 | -7 | / | 4 | -7 | 98* | /
CCCOc1cc(N(CC)CC)ccc1/C=C(/C#N)c1nc2ccc(C)cc2[nH]1 | / | 3 | 17 | -3 | / | -2.8
O=C(c1cc(Br)c(Br)s1)N1CCN(C/C=C/c2ccccc2)CC1 | 3 | -2 | 46* | 8 | / | -0.69
O=C(Nc1ccc2nc(-c3ccc(Br)o3)[nH]c2c1)c1cccs1 | -7 | -1 | 3 | -5 | 22 | 0.96
COc1ccc(C(=O)c2sc(Nc3ccccc3)c(C(=O)Nc3ccc(OC)c(OC)c3)c2N)cc1 | / | 0 | 18 | 3 | / | -0.69
CN(C)CCCNC(=O)c1ccccn1 | 3 | 0 | 10 | 7 | / | -2.1
CCc1ccc(NC2=CC(=O)CC(c3ccco3)C2)cc1 (stereo unspecified) | 5 | -1 | 1 | 7 | 20 | -0.21
O=C(N1CCN(c2ccccn2)CC1)N1c2ccccc2Sc2ccccc21 | 11 | -4 | 85* | 2 | 62* | -1.3
COCCCNC(=O)CS(=O)(=O)Cc1nc(-c2ccccc2C)oc1C | / | 3 | 2 | 8 | -7 | /
Cn1c(COc2ccc(Cl)cc2)nnc1SCc1ncc(-c2ccccc2)o1 | 9 | 7 | 47* | 21 | 54 | 0.68
O=C(NCCCn1ccnc1)c1ccc2c(c1)OCCO2 | 5 | 0 | 47* | -6 | -17 | 0.1
O=C1CN(C(=O)c2cccs2)c2ccccc2N1 | -7 | 1 | 33* | -4 | -15 | -0.95
CCn1c(CCC(=O)Nc2nc3c(s2)CCCC3)nc2cc(S(=O)(=O)N(C)C)ccc21 | 7 | -1 | 33* | -3 | 12 | 0.53
O=C(N/N=C/c1cccc(OCc2ccccc2)c1)c1cccs1 | 8 | 4 | 37* | 9 | / | -1.2
Cc1ccc2nc(C(F)(F)F)c(C#N)c(N)c2c1 | / | / | 36* | -5 | -1 | -1.9
CCOc1ccc(OCC)c(NC(=O)CN2CCN(c3cccc(C)c3)C(C)C2)c1 (stereo unspecified) | 6 | 2 | 30* | 2 | 29 | 0.13
SMILES | Calb biofilm kill | FAK inh | PostGolgi ctrl | PostGolgi yeast | tolC growth inh | Pyk2 oligo antag
O=C(Cc1cccs1)Nc1ccc(Cl)cc1 | -1 | 9 | 4 | 2 | 13 | -0.72
O=C(CC1C(=O)NCCN1C(=O)Nc1ccccc1)Nc1ccc2c(c1)OCO2 (stereo unspecified) | 6 | 0 | 3 | -8 | -9 | -1.2
S=c1nc(-c2cccc(Br)c2)[nH][nH]1 | 9 | / | -7 | 4 | 4 | 1.1
CC1=C(CC(=O)c2ccccc2)C(=O)c2ccccc2C1=O | / | 10 | 10 | 3 | / | -1.1
COc1ccc(/C(C)=N/OCC(=O)N2CC3(C)CC2CC(C)(C)C3)cc1 (stereo unspecified) | / | / | / | / | / | 0.2
O=C(c1cc2c(s1)-c1ccccc1OC2)N1CCN(c2ccccc2)CC1 | 2 | -11 | 55* | -10 | / | /
